Screening results: PubChem, Sanford-Burnham Center for Chemical Genomics
The list is a sample of the results.
HKDC1 activator: HKDC1 hexokinase activators, primary screen, biochemical, fluorescence, uHTS; recombinant HKDC1, G6PDH/diaphorase resazurin fluorescence; stronger effect = lower value; activity change, negative = activation, % at 20 µM; Q2TB90; 340,000 compounds, 0.056% hits;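 active means activation of 40% or more at 20 µM, a change of -40% or lower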
Target sequence (Q2TB90 whole entry, looked up): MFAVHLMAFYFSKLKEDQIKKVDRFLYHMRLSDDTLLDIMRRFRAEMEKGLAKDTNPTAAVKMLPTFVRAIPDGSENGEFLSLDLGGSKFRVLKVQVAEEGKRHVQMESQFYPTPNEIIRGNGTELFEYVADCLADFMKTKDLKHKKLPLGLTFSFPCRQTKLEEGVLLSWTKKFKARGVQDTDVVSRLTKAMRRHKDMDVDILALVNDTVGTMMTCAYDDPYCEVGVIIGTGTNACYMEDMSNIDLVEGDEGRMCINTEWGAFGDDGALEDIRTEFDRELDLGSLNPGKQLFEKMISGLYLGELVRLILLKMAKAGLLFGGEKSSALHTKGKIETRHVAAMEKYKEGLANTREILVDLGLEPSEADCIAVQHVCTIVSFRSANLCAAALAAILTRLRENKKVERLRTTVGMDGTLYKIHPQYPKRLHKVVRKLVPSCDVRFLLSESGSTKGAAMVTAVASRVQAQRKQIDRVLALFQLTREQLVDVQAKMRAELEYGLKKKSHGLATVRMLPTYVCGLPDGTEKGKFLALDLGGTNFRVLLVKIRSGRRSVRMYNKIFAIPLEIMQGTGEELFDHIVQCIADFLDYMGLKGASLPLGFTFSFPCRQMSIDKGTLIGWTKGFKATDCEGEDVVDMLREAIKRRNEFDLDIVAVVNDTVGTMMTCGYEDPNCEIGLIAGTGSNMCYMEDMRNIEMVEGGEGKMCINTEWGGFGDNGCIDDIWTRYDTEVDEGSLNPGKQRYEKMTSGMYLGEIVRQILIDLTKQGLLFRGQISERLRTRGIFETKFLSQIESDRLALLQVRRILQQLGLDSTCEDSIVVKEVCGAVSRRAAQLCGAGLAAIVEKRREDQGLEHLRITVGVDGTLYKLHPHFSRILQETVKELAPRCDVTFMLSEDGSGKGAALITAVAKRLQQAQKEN
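Material: in-house human HKDC1 enzyme, G6PDH and diaphorase coupling enzymes | Quantity: HKDC1 at 5 µg/mL final | Medium: Tris buffer at pH 8.0 containing MgCl2 | Compound dosing: 20 µM single dose | Schedule: 90 min reaction at room temperature, dark | Measured by: Resorufin fluorescence, 525/613 nm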
Large screens that a line does not name were inactive.

COC(=O)CCC(=O)OC1(C)C(=O)C2=CN(c3ccccc3)C(c3ccc(OC)cc3)=CC2=C(Br)C1=O (stereo not drawn)	none
O=C(OCn1ncc(Cl)c(Cl)c1=O)c1ccc(C(F)(F)F)cc1	none
CNCc1ccccc1Sc1cc(O)ccc1O	none
O=C1C=C(N(CCO)Cc2ccccc2)c2ccccc2C1=O	none
O=C1C=CC2(C=C1)O[C@H](Cc1ccccc1)[C@@H](Cc1ccccc1)O2	none
O=C(/C=C/c1cccc([N+](=O)[O-])c1)c1ccc([N+](=O)[O-])o1	none
CCOC(=O)C1=C(O)c2ccccc2C(=O)/C1=C\c1ccc(C)cc1	none
CC(C)(C)N=C1NN=C(c2ccc(S(=O)(=O)N3CCCCC3)cc2)CS1	HKDC1 activator -67
COc1cc([N+](=O)[O-])ccc1-c1ccc(/C=C2\C(=O)ON=C2c2ccccc2)o1	none
Nc1nc(-c2cccc(Br)c2)cs1	HKDC1 activator -65
CCc1nc2sc3c(=O)[nH]cnc3c2c2c1CSC(C)(C)C2	none
COc1ccc(S(=O)(=O)/N=C2\C=C(Nc3ccc(O)cc3)C(=O)c3ccccc32)cc1	none
O=C(O)c1cc(O)c2c(c1)C(=O)c1cccc(O)c1C2=O	none
CCN1C/C(=C\c2cccc([N+](=O)[O-])c2)C(=O)/C(=C/c2cccc([N+](=O)[O-])c2)C1	none
COc1cccc(/C=N/Nc2ccc([N+](=O)[O-])cn2)c1O	none
COc1cc(SC#N)ccc1N=Cc1c(C)[nH]n(-c2ccc(Cl)cc2)c1=O	HKDC1 activator -41
CCN=C1NN=C(c2ccc(C)cc2)CS1	HKDC1 activator -64
COc1ccccc1/C=C\C(=O)NCC(=O)N/N=C/c1ccc(O)cc1O	HKDC1 activator -40.9
Fc1ccc(F)c(C2=NNC(=Nc3ccccc3F)SC2)c1	HKDC1 activator -143
Cc1[nH]c2ccccc2c1C1=CC(=O)C=CC1=O	none
CN(C)C(=O)/C(C#N)=C\c1cc(Br)c(Sc2ccc(Cl)cc2)o1	none
COc1ccc(Oc2cc(C)nc(Cl)n2)nn1	HKDC1 activator -77.8
Fc1ccc(N=C2NN=C(c3cc(F)ccc3F)CS2)cc1	HKDC1 activator -218
CCC(=O)OC1(C)C(=O)C2=COC(c3ccc(OC)cc3)=CC2=C(Br)C1=O (stereo not drawn)	none
Cc1ccc(S(=O)(=O)/N=C2/C=C(Sc3ncn[nH]3)C(=O)c3ccccc32)cc1	none
CCOc1ccc2c(c1)C(NC(C)=O)C(=O)N2CCN1CCOCC1 (stereo not drawn)	none
Cc1ccc(SC2=C(Sc3ccc(C)cc3)C(=O)c3ccccc3C2=O)cc1	none
CC(=O)Nc1ccc2cc3ccc(NC(C)=O)cc3nc2c1	none
COC(=O)CCC(=O)OC1(C)C(=O)C2=CN(CC3CC3)C(c3ccc(OC)cc3)=CC2=C(Br)C1=O (stereo not drawn)	none
COc1ccc(N=C2NN=C(c3ccc4c(c3)OCCO4)CS2)cc1	HKDC1 activator -84.2
COCCN(C(=O)COC(=O)c1cc2c(s1)CCC2)c1c(N)n(Cc2ccccc2)c(=O)[nH]c1=O	none
Cc1ccc(C)c(S(=O)(=O)Nc2ccc(O)c3ccccc23)c1	none
Oc1ccc(/C=N/Nc2ccnc3cc(Cl)ccc23)c(O)c1O	none
O=C(NC(=S)NNC(=O)c1cnccn1)c1ccc(F)cc1	HKDC1 activator -48
CC(C)(C=O)C1=CC(=O)c2ccccc2C1=O	none
COCCNc1ccc([N+](=O)[O-])cc1C(=O)Nc1cccc(C)n1	HKDC1 activator -58
Nn1cnnc1N/N=C/c1cc(Br)cc(Br)c1O	HKDC1 activator -52
COc1ccc2c(c1)CCc1c(C(=O)N3CCCc4ccccc43)noc1-2	none
Cc1cc(/C=C\c2ccc3cc(N(C)C)ccc3[n+]2C)c(C)n1-c1ccccc1	none
CCOc1ccc2c(ccc(/C=C/c3cc(C)c4cccnc4c3O)[n+]2C)c1	none
C=CCN1C=C2C(=O)C(C)(OC(=O)CCC(=O)OC)C(=O)C(Br)=C2C=C1c1ccc(OC)cc1 (stereo not drawn)	none
NC1=C(Cl)C(=O)c2ccc(S(N)(=O)=O)cc2C1=O	HKDC1 activator -134
CCN(CC)c1ccc2c(c1)oc(=O)c1c(Cl)cc(=O)oc12	none
Nc1ccc(S(=O)(=O)c2cc(O)c3ccccc3c2O)cc1	none
Cc1ccc2cc(C=C(C#N)C#N)c(N3CCCCC3)nc2c1	none
COC(=O)c1ccc(NCc2c(O)ccc(O)c2Br)cc1Cl	none
COC(=O)CCC(=O)OC1(C)C(=O)C2=CN(C3CCCC3)C(c3ccc(OC)cc3)=CC2=C(Br)C1=O (stereo not drawn)	none
CC1COCC(C)N1C1=C(Cl)C(=O)c2ccccc2C1=O (stereo not drawn)	none
Cc1ccc2c(c1C)NC(C(=O)O)C1CC=CC21 (stereo not drawn)	none
CCc1ccc(S(=O)(=O)/N=C2\C=C(Nc3ccc(C(=O)O)cc3)C(=O)c3ccccc32)cc1	none
CCCN(CCC)C(=O)c1cc([N+](=O)[O-])cc2c1-c1ccc([N+](=O)[O-])cc1C2=C(C#N)C#N	none
Oc1ccc(O)c(Cc2nc3ccccc3[nH]2)c1	none
COc1ccc(C2=CC3=C(Br)C(=O)C(C)(OC(=O)c4cccs4)C(=O)C3=CO2)cc1 (stereo not drawn)	none
O=C(O)CN1C(=O)/C(=C2\C(=O)N(Cc3ccccc3Cl)c3ccccc32)SC1=S	none
CCC1C/C(=C\c2cccnc2)C(=O)/C(=C/c2cccnc2)C1 (stereo not drawn)	none
COC(=O)CCC(=O)OC1(C)C(=O)C2=CN(Cc3ccccc3)C(c3ccc(OC)cc3)=CC2=C(Br)C1=O (stereo not drawn)	none
C/C(=N\NC(=O)c1cc(C2CC2)nc2ccccc12)c1ccc(O)cc1O	HKDC1 activator -44
O=S(=O)(c1ccc(N=C2NN=C(c3cc(F)ccc3F)CS2)cc1)N1CCOCC1	HKDC1 activator -308
CC1=NOC(=O)/C1=C\c1ccc(-c2ccc(Br)cc2)o1	none
O=C(CSc1nnc(CCCN2C(=O)c3cccc4cccc(c34)C2=O)n1-c1ccccc1)N1CCCCC1	none
C=CC1=C(C(=O)O)N2C(=O)C(NC(=O)Cc3ccccc3)C2SC1 (stereo not drawn)	none
O=C(O)c1cc(O)c2c(c1)[C@@H]([C@H]1c3cc(C(=O)O)cc(O)c3C(=O)c3c(O[C@@H]4O[C@H](CO)[C@@H](O)[C@H](O)[C@H]4O)cccc31)c1cccc(OC3O[C@H](CO)[C@@H](O)[C@H](O)[C@H]3O)c1C2=O (stereo partly drawn)	none
CCCCC[C@H](O)/C=C/[C@@H]1[C@@H](C/C=C\CCCC(=O)OC)[C@@H](O)C[C@H]1O	none
O=C(COC(=O)c1n[nH]c2ccccc12)c1cccc(Br)c1	none
O=C(CCc1ccccc1)NCC(=O)N/N=C/c1ccc(O)cc1O	HKDC1 activator -43.3
Cc1ccc(/C=C/c2nc3sc(C(=O)O)c(C)c3c(=O)[nH]2)cc1[N+](=O)[O-]	none
Cc1cc(C(=O)COC(=O)c2cc(O)c3ccccc3c2O)c(C)n1CC1CCCO1 (stereo not drawn)	none
Cc1ccc(-c2ccc(/C=C3\C(=O)ON=C3c3ccccc3)o2)c([N+](=O)[O-])c1	none
NC(=S)N/N=C/c1ccc(Br)o1	HKDC1 activator -55
CN(C)c1ccc2nc3ccc(=[N+](C)C)cc-3sc2c1	none
O=C(c1ccccc1)c1n[nH]c(-c2ccccc2)cc1=O	HKDC1 activator -42.2
Cc1nc2c3cc(F)ccc3n(Cc3ccccc3)c2s1	HKDC1 activator -60
O=C1OC(c2ccc3ccccc3c2O)(c2ccc3ccccc3c2O)c2ccccc21	none
Cc1ccc(S(=O)(=O)Nc2ccc(O)c3ccccc23)c(C)c1	none
CN1CCN(C2=C(Cl)C(=O)C(c3cnc(N4CCCCC4)s3)=C(Cl)C2=O)CC1	none
